From ChEMBL document CHEMBL4130549, “Synthesis and bioactivities study of new antibacterial peptide mimics: The dialkyl cationic amphiphiles” (Eur J Med Chem, 2018)
Activity calls are given as the source filed them. The calls are words filed in the database; no cut-off is given here.

What was measured:
Klebsiella pneumoniae [1] = test: Antibacterial activity against carbapenemase-producing Klebsiella pneumoniae isolate K10 after 16 to 20 hrs by broth microdilution method; type: functional
Outline: (§1)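 Broth microdilution per CLSI in cation-adjusted Mueller-Hinton broth; 4-6 h cultures (~10⁸ CFU/mL) diluted to ~10⁶ CFU/mL and mixed 1:1 with twofold dilutions of water-dissolved compound (256 to 0.5 µg/mL). Incubated 16-20 h at 37 °C; MIC read visually. Each concentration run in duplicate, whole experiment repeated at least twice. MRSA, KPC and NDM-1 strains were clinical isolates.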

Staphylococcus aureus [2] = test: Antibacterial activity against methicillin-resistant Staphylococcus aureus isolate M7 after 16 to 20 hrs by broth microdilution method; type: functional
Outline: (§2)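 CLSI broth microdilution in cation-adjusted Mueller-Hinton broth. A 4-6 h culture was diluted to about 10⁶ CFU/mL and mixed 1:1 with twofold compound dilutions (256–0.5 µg/mL before mixing) prepared from aqueous stocks. Plates were incubated at 37 °C for 16-20 h. Each concentration was tested in duplicate, and the experiment was repeated at least twice.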

Escherichia coli [3] = test: Induction of inner membrane permeabilization in Escherichia coli ATCC 25922 at 20 ug/ml measured every 2 mins for 12 mins by propidium iodide staining based fluorescence assay; type: functional, organism-based
Outline: (§3)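 Mid-log cells (~10^8 CFU/mL) pre-incubated with propidium iodide (10 µM, 50 µL), 30 min for S. aureus and 40 min for E. coli. Fluorescence (ex 535/em 617 nm) read for 8 min, then compound added to 20 µg/mL final and monitored every 2 min for 12 min. Water-treated control.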

Klebsiella pneumoniae [4] = test: Antibacterial activity against carbapenemase-producing Klebsiella pneumoniae isolate K8 after 16 to 20 hrs by broth microdilution method; type: functional; outline: as §1
Klebsiella pneumoniae [5] = test: Antibacterial activity against carbapenemase-producing Klebsiella pneumoniae isolate K1 after 16 to 20 hrs by broth microdilution method; type: functional; outline: as §1
Staphylococcus aureus [6] = test: Antibacterial activity against methicillin-resistant Staphylococcus aureus isolate M10 after 16 to 20 hrs by broth microdilution method; type: functional; outline: as §2
Escherichia coli [7] = test: Induction of outer membrane permeabilization in Escherichia coli ATCC 25922 at 20 ug/ml measured every 2 mins for 12 mins by NPN staining based fluorescence assay; type: functional, organism-based
Outline: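 Mid-log E. coli (~10^8 CFU/mL) in black plates pre-incubated about 40 min with NPN (10 µM, 50 µL). Baseline read 8 min (ex 350/em 420 nm), then compound added to 20 µg/mL final and fluorescence followed every 2 min for 12 min. Water-treated control.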

Staphylococcus aureus [8] = test: Antibacterial activity against methicillin-resistant Staphylococcus aureus isolate M2 after 16 to 20 hrs by broth microdilution method; type: functional; outline: as §2
Klebsiella pneumoniae [9] = test: Antibacterial activity against carbapenemase-producing Klebsiella pneumoniae isolate K3 after 16 to 20 hrs by broth microdilution method; type: functional; outline: as §1
Staphylococcus aureus [10] = test: Antibacterial activity against methicillin-resistant Staphylococcus aureus isolate M6 after 16 to 20 hrs by broth microdilution method; type: functional; outline: as §2
Enterobacteriaceae [11] = test: Antibacterial activity against NDM-1-producing Enterobacteriaceae isolate N5 after 16 to 20 hrs by broth microdilution method; type: functional; outline: as §1
Enterobacteriaceae [12] = test: Antibacterial activity against NDM-1-producing Enterobacteriaceae isolate N6 after 16 to 20 hrs by broth microdilution method; type: functional; outline: as §1
Staphylococcus aureus [13] = test: Antibacterial activity against methicillin-resistant Staphylococcus aureus isolate M8 after 16 to 20 hrs by broth microdilution method; type: functional; outline: as §2
[14] = Hemolytic activity in sheep RBC after 1 hr; type: ADME, cell-based, Ovis aries, Erythrocyte; conditions: sheep red blood cells (erythrocytes)
Outline: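 Sheep RBCs suspended at 5% in PBS; 150 µL added to 50 µL compound dilutions (5120 to 10 µg/mL series). Incubated 1 h at 37 °C, then centrifuged; supernatant absorbance read at 540 nm. Lysis (%) = (A−A0)/(Atotal−A0)×100, with untreated 5% RBC as A0 and 0.1% Triton X-100 as total.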

Klebsiella pneumoniae [15] = test: Antibacterial activity against carbapenemase-producing Klebsiella pneumoniae isolate K5 after 16 to 20 hrs by broth microdilution method; type: functional; outline: as §1
Staphylococcus aureus [16] = test: Antibacterial activity against methicillin-resistant Staphylococcus aureus isolate M4 after 16 to 20 hrs by broth microdilution method; type: functional; outline: as §2
Enterobacteriaceae [17] = test: Antibacterial activity against NDM-1-producing Enterobacteriaceae isolate N3 after 16 to 20 hrs by broth microdilution method; type: functional; outline: as §1
Staphylococcus aureus [18] = test: Antibacterial activity against methicillin-resistant Staphylococcus aureus isolate M3 after 16 to 20 hrs by broth microdilution method; type: functional; outline: as §2
Enterobacteriaceae [19] = test: Antibacterial activity against NDM-1-producing Enterobacteriaceae isolate N9 after 16 to 20 hrs by broth microdilution method; type: functional; outline: as §1
Klebsiella pneumoniae [20] = test: Antibacterial activity against carbapenemase-producing Klebsiella pneumoniae isolate K6 after 16 to 20 hrs by broth microdilution method; type: functional; outline: as §1
Klebsiella pneumoniae [21] = test: Antibacterial activity against carbapenemase-producing Klebsiella pneumoniae isolate K2 after 16 to 20 hrs by broth microdilution method; type: functional; outline: as §1
Salmonella enterica = test: Antibacterial activity against Salmonella enterica after 16 to 20 hrs by broth microdilution method; type: functional; outline: as §1
Enterobacteriaceae [22] = test: Antibacterial activity against NDM-1-producing Enterobacteriaceae isolate N7 after 16 to 20 hrs by broth microdilution method; type: functional; outline: as §1
Klebsiella pneumoniae [23] = test: Antibacterial activity against carbapenemase-producing Klebsiella pneumoniae isolate K9 after 16 to 20 hrs by broth microdilution method; type: functional; outline: as §1
Enterobacteriaceae [24] = test: Antibacterial activity against NDM-1-producing Enterobacteriaceae after 16 to 20 hrs by broth microdilution method; type: functional; outline: as §1
Staphylococcus aureus [25] = test: Induction of cytoplasmic membrane depolarization in Staphylococcus aureus ATCC 29213 at 20 ug/ml measured every 2 mins for 12 mins by diSC35 staining based fluorescence assay; type: functional, organism-based
Outline: (§4)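 Mid-log cells (4–6 h) pelleted, washed and resuspended (~10^8 CFU/mL) in PBS for S. aureus, or in 5 mM HEPES, 5 mM glucose and 100 mM KCl (1:1:1) for E. coli. Preloaded with diSC35 (10 µM, 50 µL), 30 min for S. aureus and 40 min plus EDTA (200 µM, 50 µL) for E. coli. Baseline read 8 min (ex 622/em 670 nm), then compound added to 20 µg/mL final and read every 2 min for 12 min. Water control.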

Staphylococcus aureus [26] = test: Induction of inner membrane permeabilization in Staphylococcus aureus ATCC 29213 at 20 ug/ml measured every 2 mins for 12 mins by propidium iodide staining based fluorescence assay; type: functional, organism-based; outline: as §3
Klebsiella pneumoniae [27] = test: Antibacterial activity against carbapenemase-producing Klebsiella pneumoniae after 16 to 20 hrs by broth microdilution method; type: functional; outline: as §1
Staphylococcus aureus [28] = test: Antibacterial activity against methicillin-resistant Staphylococcus aureus after 16 to 20 hrs by broth microdilution method; type: functional; outline: as §2
Enterobacteriaceae [29] = test: Antibacterial activity against NDM-1-producing Enterobacteriaceae isolate N1 after 16 to 20 hrs by broth microdilution method; type: functional; outline: as §1
Escherichia coli [30] = test: Antibacterial activity against Escherichia coli ATCC 25922 after 16 to 20 hrs by broth microdilution method; type: functional; outline: as §1
Enterobacteriaceae [31] = test: Antibacterial activity against NDM-1-producing Enterobacteriaceae isolate N8 after 16 to 20 hrs by broth microdilution method; type: functional; outline: as §1
Enterococcus faecalis = test: Antibacterial activity against Enterococcus faecalis after 16 to 20 hrs by broth microdilution method; type: functional; outline: as §1
Staphylococcus aureus [32] = test: Antibacterial activity against Staphylococcus aureus ATCC 29213 after 16 to 20 hrs by broth microdilution method; type: functional; outline: as §2
Enterobacteriaceae [33] = test: Antibacterial activity against NDM-1-producing Enterobacteriaceae isolate N2 after 16 to 20 hrs by broth microdilution method; type: functional; outline: as §1
Klebsiella pneumoniae [34] = test: Antibacterial activity against carbapenemase-producing Klebsiella pneumoniae isolate K4 after 16 to 20 hrs by broth microdilution method; type: functional; outline: as §1
Klebsiella pneumoniae [35] = test: Antibacterial activity against carbapenemase-producing Klebsiella pneumoniae isolate K7 after 16 to 20 hrs by broth microdilution method; type: functional; outline: as §1
Enterobacteriaceae [36] = test: Antibacterial activity against NDM-1-producing Enterobacteriaceae isolate N10 after 16 to 20 hrs by broth microdilution method; type: functional; outline: as §1
Staphylococcus aureus [37] = test: Antibacterial activity against methicillin-resistant Staphylococcus aureus isolate M5 after 16 to 20 hrs by broth microdilution method; type: functional; outline: as §2
Staphylococcus aureus [38] = test: Antibacterial activity against methicillin-resistant Staphylococcus aureus isolate M1 after 16 to 20 hrs by broth microdilution method; type: functional; outline: as §2
Escherichia coli [39] = test: Induction of cytoplasmic membrane depolarization in Escherichia coli ATCC 25922 at 20 ug/ml measured every 2 mins for 12 mins by diSC35 staining based fluorescence assay; type: functional, organism-based; outline: as §4
Staphylococcus aureus [40] = test: Antibacterial activity against methicillin-resistant Staphylococcus aureus isolate M9 after 16 to 20 hrs by broth microdilution method; type: functional; outline: as §2
Enterobacteriaceae [41] = test: Antibacterial activity against NDM-1-producing Enterobacteriaceae isolate N4 after 16 to 20 hrs by broth microdilution method; type: functional; outline: as §1

## CCCCCCCCN(CCCCCCCC)C(=O)[C@@H](N)C(C)O.Cl (stereo partly drawn)
Klebsiella pneumoniae [1]
  MIC: 64 µg/mL
Staphylococcus aureus [2]
  MIC: 8 µg/mL
Escherichia coli [3]
  Activity: Active
Klebsiella pneumoniae [4]
  MIC: 64 µg/mL
Klebsiella pneumoniae [5]
  MIC: 64 µg/mL
Staphylococcus aureus [6]
  MIC: 8 µg/mL
Escherichia coli [7]
  Activity: Active
Staphylococcus aureus [8]
  MIC: 4 µg/mL
Klebsiella pneumoniae [9]
  MIC: 64 µg/mL
Staphylococcus aureus [10]
  MIC: 8 µg/mL
Enterobacteriaceae [11]
  MIC: 64 µg/mL
Enterobacteriaceae [12]
  MIC: > 64 µg/mL
Staphylococcus aureus [13]
  MIC: 8 µg/mL
[14]
  HC50 at 1 h: 268 µg/mL
Klebsiella pneumoniae [15]
  MIC: 64 µg/mL
Staphylococcus aureus [16]
  MIC: 4 µg/mL
Enterobacteriaceae [17]
  MIC: 64 µg/mL
Staphylococcus aureus [18]
  MIC: 4 µg/mL
Enterobacteriaceae [19]
  MIC: > 64 µg/mL
Klebsiella pneumoniae [20]
  MIC: 64 µg/mL
Klebsiella pneumoniae [21]
  MIC: 64 µg/mL
Salmonella enterica
  MIC: 64 µg/mL
Enterobacteriaceae [22]
  MIC: > 64 µg/mL
Klebsiella pneumoniae [23]
  MIC: 64 µg/mL
Enterobacteriaceae [24]
  MIC: 64 µg/mL
Staphylococcus aureus [25]
  Activity: Active
Staphylococcus aureus [26]
  Activity: Active
Klebsiella pneumoniae [27]
  MIC: 64 µg/mL
Staphylococcus aureus [28]
  MIC: 8 µg/mL
Enterobacteriaceae [29]
  MIC: > 64 µg/mL
Escherichia coli [30]
  MIC: 16 µg/mL
Enterobacteriaceae [31]
  MIC: > 64 µg/mL
Enterococcus faecalis
  MIC: 8 µg/mL
Staphylococcus aureus [32]
  MIC: 4 µg/mL
Enterobacteriaceae [33]
  MIC: > 64 µg/mL
Klebsiella pneumoniae [34]
  MIC: 64 µg/mL
Klebsiella pneumoniae [35]
  MIC: 64 µg/mL
Enterobacteriaceae [36]
  MIC: > 64 µg/mL
Staphylococcus aureus [37]
  MIC: 8 µg/mL
Staphylococcus aureus [38]
  MIC: 8 µg/mL
Escherichia coli [39]
  Activity: Active
Staphylococcus aureus [40]
  MIC: 8 µg/mL
Enterobacteriaceae [41]
  MIC: 64 µg/mL
